Test results reported in ChEMBL document CHEMBL3414516, “Novel pyridyl substituted 4,5-dihydro-[1,2,4]triazolo[4,3-a]quinolines as potent and selective aldosterone synthase inhibitors with improved in vitro metabolic stability” (J Med Chem, 2015).

Experiments:
Homo sapiens = organism: Homo sapiens; test: Selectivity index, ratio of IC50 for human CYP11B1 to IC50 human CYP11B2
[1] = target: T1, Steroid 17-alpha-hydroxylase/17,20 lyase (Homo sapiens, UniProt P05093); test: Inhibition of human CYP17 expressed in Escherichia coli coexpressing human CYP17 and NADPH-P450 reductase
T1 sequence (P05093 whole entry): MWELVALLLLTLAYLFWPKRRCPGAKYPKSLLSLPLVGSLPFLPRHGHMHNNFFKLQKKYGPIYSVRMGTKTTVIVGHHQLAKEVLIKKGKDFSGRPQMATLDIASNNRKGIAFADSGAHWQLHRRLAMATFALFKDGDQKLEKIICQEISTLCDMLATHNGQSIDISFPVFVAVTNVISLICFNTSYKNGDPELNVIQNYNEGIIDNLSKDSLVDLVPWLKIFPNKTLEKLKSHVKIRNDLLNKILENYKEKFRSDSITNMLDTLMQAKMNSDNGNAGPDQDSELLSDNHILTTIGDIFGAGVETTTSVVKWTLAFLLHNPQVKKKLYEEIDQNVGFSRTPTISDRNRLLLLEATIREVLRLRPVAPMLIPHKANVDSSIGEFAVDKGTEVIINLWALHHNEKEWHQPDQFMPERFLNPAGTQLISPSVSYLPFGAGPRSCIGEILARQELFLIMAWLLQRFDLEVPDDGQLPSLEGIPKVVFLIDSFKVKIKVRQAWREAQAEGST

Aromatase = target: T2, Aromatase (Homo sapiens, UniProt P11511); test: Inhibition of CYP19 in human placental microsomes using [1beta-3H]androstenedione substrate; set-up: species or system Placenta
T2 sequence (P11511 whole entry): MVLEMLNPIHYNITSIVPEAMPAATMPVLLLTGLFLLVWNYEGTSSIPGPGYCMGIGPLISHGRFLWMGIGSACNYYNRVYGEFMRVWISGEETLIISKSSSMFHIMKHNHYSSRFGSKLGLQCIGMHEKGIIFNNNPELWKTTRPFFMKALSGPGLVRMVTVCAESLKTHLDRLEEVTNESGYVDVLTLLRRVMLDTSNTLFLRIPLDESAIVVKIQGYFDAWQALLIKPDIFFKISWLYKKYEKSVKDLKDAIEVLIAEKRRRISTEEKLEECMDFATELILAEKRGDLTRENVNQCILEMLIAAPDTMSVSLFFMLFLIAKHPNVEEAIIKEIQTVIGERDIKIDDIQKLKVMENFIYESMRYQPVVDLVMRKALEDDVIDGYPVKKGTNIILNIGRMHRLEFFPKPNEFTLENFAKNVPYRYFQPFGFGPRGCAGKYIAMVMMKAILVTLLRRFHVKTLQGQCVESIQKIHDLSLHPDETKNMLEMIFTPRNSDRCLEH

[2] = target: T3, Cytochrome P450 11B1, mitochondrial (Homo sapiens, UniProt P15538); test: Inhibition of human CYP11B1 expressed in V79 MZh cells using [14C]-deoxycorticosterone substrate incubated for 6 hrs by HPTLC method; type: cell-based, V79MZh
T3 sequence (P15538 whole entry): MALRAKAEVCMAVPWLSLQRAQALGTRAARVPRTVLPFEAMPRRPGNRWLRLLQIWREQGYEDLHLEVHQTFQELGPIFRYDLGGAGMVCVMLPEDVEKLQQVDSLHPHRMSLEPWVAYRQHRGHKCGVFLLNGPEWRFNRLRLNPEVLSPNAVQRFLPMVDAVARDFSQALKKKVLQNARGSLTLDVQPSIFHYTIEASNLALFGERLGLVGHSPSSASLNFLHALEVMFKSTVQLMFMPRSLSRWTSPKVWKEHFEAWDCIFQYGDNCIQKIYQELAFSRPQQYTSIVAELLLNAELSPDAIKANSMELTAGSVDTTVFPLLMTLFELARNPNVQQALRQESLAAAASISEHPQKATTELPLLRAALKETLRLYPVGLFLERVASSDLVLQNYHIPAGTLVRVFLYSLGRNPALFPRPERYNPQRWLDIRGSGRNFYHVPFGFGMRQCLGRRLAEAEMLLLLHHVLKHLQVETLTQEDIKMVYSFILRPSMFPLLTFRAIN
Outline: (§1)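 V79 MZh cells expressing human CYP11B1 or CYP11B2 were incubated 6 h with [¹⁴C]-deoxycorticosterone and inhibitor at various concentrations. Steroids were extracted with ethyl acetate, separated by HPTLC and quantified by phosphoimager.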

[3] = target: T4, Cytochrome P450 11B2, mitochondrial (Homo sapiens, UniProt P19099); test: Inhibition of human CYP11B2 expressed in V79 MZh cells using [14C]-deoxycorticosterone substrate incubated for 6 hrs by HPTLC method; type: cell-based, V79MZh; outline: as §1
T4 sequence (P19099 whole entry): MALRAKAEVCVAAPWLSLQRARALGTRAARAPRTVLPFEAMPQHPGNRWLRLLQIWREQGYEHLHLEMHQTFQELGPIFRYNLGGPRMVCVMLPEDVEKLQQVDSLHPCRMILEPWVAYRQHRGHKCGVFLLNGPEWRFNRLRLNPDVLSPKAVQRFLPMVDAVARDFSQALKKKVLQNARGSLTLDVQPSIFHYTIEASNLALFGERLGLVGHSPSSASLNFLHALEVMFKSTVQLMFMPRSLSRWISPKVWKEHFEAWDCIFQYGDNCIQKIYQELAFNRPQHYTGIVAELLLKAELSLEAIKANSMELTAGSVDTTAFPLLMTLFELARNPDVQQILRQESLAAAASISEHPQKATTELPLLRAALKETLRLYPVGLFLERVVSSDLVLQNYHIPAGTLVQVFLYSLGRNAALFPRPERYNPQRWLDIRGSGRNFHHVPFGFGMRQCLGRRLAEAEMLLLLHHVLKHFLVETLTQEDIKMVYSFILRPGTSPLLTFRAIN

[4] = Intrinsic clearance in human hepatic microsomes at 1 uM in presence of NADPH system by LC-MS/MS method; type: ADME; settings: liver microsomes, read-out: CLH
Outline: (§2)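 Pooled mixed-gender human liver microsomes at 0.5 mg/mL final protein in potassium phosphate–MgCl₂ buffer (100 mM, pH 7.4). Compound at 1 μM final with NADPH system, 37 °C. Samples at 2, 5, 15, 30 and 45 min, quenched with acetonitrile, vortexed, centrifuged, and supernatant analysed by LC–MS/MS.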

Cytochrome P450 2D6 = Cytochrome P450 2D6 (Homo sapiens, UniProt P10635); test: Inhibition of human recombinant CYP2D6 using bufuralol substrate by LC-MS/MS method; type: ADME
Chain of Cytochrome P450 2D6 (P10635 whole entry): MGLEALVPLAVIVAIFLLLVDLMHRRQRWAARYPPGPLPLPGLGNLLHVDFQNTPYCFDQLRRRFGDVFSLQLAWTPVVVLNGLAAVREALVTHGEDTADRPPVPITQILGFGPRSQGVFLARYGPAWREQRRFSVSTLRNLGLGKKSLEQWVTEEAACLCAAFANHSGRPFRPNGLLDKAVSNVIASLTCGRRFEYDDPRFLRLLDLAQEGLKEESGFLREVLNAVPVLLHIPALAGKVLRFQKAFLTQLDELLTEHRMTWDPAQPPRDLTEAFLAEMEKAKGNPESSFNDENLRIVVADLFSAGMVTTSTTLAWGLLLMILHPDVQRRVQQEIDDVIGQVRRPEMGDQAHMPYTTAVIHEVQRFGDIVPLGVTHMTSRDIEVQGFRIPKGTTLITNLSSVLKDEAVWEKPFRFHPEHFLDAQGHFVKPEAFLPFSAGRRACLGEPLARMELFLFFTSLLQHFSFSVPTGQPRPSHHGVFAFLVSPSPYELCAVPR
Outline: (§3)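 Compounds tested in duplicate at six concentrations up to 50 μM. Acetonitrile quench at one time point, then LC–MS/MS of probe metabolites. Metabolites were normalized to vehicle controls and IC50 calculated.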

Cytochrome P450 1A2 = target: T5, Cytochrome P450 1A2 (Homo sapiens, UniProt P05177); test: Inhibition of human recombinant CYP1A2 using phenacetin substrate by LC-MS/MS method; type: ADME; outline: as §3
T5 sequence (P05177 whole entry): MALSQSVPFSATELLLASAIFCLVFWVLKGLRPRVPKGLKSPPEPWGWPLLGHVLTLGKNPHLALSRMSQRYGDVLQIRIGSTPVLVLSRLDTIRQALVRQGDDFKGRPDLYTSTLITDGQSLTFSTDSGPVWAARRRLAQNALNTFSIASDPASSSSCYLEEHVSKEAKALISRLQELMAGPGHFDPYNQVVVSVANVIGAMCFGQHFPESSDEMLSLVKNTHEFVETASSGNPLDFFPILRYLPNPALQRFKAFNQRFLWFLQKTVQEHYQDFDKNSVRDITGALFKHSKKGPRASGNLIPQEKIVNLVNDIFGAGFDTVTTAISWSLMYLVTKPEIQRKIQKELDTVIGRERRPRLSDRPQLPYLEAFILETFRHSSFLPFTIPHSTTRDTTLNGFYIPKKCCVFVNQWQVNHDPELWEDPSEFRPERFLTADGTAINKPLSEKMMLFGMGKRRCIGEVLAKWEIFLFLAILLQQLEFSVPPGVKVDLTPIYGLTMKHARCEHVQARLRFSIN

Cytochrome P450 3A4 = Cytochrome P450 3A4 (Homo sapiens, UniProt P08684); test: Inhibition of human recombinant CYP3A4 using midazolam substrate by LC-MS/MS method; type: ADME; outline: as §3
Chain of Cytochrome P450 3A4 (P08684 whole entry): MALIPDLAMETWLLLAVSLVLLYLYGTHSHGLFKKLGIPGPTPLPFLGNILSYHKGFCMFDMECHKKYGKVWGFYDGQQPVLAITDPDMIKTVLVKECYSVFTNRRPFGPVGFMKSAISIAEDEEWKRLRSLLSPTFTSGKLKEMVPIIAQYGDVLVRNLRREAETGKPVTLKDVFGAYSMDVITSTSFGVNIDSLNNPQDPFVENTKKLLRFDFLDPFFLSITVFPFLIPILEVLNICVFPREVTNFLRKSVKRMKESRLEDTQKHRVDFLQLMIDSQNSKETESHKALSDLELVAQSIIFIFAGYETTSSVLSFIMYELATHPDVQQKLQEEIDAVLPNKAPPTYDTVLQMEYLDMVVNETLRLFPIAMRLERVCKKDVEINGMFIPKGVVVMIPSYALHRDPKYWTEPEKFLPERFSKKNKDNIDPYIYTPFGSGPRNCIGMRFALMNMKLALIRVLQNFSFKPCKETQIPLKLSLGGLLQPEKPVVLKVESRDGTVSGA

[5] = Half life in human hepatic microsomes at 1 uM in presence of NADPH system by LC-MS/MS method; type: ADME, Microsome; settings: liver microsomes; outline: as §2
Cytochrome P450 2C9 = Cytochrome P450 2C9 (Homo sapiens, UniProt P11712); test: Inhibition of human recombinant CYP2C9 using diclofenac substrate by LC-MS/MS method; type: ADME; outline: as §3
Chain of Cytochrome P450 2C9 (P11712 whole entry): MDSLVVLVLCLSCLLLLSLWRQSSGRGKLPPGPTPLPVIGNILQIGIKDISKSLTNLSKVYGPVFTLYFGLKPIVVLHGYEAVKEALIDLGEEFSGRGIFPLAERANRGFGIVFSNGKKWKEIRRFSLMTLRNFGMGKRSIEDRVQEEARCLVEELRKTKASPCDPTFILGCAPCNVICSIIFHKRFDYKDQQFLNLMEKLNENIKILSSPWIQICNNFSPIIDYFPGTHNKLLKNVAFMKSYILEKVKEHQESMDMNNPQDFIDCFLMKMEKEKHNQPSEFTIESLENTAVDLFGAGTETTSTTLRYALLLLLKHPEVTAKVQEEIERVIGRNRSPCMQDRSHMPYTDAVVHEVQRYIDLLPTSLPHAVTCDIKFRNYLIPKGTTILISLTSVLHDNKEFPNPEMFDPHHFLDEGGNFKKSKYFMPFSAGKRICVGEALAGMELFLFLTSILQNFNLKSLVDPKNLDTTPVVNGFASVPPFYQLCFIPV

Cytochrome P450 2C19 = Cytochrome P450 2C19 (Homo sapiens, UniProt P33261); test: Inhibition of human recombinant CYP2C19 using smephenytoin substrate by LC-MS/MS method; type: ADME; outline: as §3
Chain of Cytochrome P450 2C19 (P33261 whole entry): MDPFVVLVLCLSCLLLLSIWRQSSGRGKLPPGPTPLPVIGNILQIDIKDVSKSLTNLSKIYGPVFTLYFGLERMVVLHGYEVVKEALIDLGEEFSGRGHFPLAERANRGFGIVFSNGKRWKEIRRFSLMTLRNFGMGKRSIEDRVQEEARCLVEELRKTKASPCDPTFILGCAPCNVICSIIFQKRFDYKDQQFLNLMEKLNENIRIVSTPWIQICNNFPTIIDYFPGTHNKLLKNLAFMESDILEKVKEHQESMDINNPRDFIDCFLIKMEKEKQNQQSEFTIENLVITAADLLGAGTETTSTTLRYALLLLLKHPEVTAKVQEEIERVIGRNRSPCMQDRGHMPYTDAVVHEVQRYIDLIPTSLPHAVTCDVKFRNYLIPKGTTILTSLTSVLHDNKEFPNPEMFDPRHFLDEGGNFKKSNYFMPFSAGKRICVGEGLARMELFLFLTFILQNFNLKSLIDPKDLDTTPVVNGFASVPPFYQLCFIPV

[6] = Stability in human hepatic microsomes assessed as unchanged compound level at 1 uM after 120 mins in presence of NADPH system by LC-MS/MS method; type: ADME, Microsome; settings: liver microsomes, read-out: Stability

Compound	Ratio IC50 (Homo sapiens)	IC50 [1] [µM]	IC50 (Aromatase) [µM]	IC50 [2] [µM]	IC50 [3] [µM]	further results
CC(=O)c1cncc(-c2cc(F)c3c(c2)CCc2nnc(C)n2-3)c1	78	> 10	> 10			
Cc1nnc2n1-c1c(F)cc(-c3cncc(-c4ccccc4)c3)cc1CC2	60	> 10	> 10			
Cc1nnc2n1-c1c(F)cc(-c3cncc(C(F)(F)F)c3)cc1CC2	63	> 10	> 10			
Cc1nnc2n1-c1c(F)cc(-c3cncc4ccccc34)cc1CC2	49	> 10	> 10			
Cc1c(F)cncc1-c1cc(F)c2c(c1)CCc1nncn1-2	134	> 10	> 10	5.7	0.0425	
CC(C)c1nnc2n1-c1c(F)cc(-c3cccnc3)cc1CC2		> 10	> 10	> 10	> 10	
Cc1nnc2n1-c1c(F)cc(-c3cncc(C(C)O)c3)cc1CC2 (configuration not stated)	138	> 10	> 10			
Fc1cncc(-c2cc(F)c3c(c2)CCc2nncn2-3)c1		> 10	> 10	> 10	0.335	
Cc1c(F)cncc1-c1cc(F)c2c(c1)CCc1nnc(C)n1-2	232	> 10	> 10	4.52	0.0195	
Cc1nnc2n1-c1c(F)cc(-c3cncc(F)c3)cc1CC2	329	> 10	> 10		0.0897	microsomal CLint at 1 µM [4]: 12 µL/min/mg; IC50 (Cytochrome P450 2D6): > 50 µM; IC50 (Cytochrome P450 1A2): > 50 µM; IC50 (Cytochrome P450 3A4): > 50 µM; half-life at 1 µM [5]: > 2 h; IC50 (Cytochrome P450 2C9): > 50 µM; IC50 (Cytochrome P450 2C19): > 50 µM
Fc1cc(-c2cccnc2)cc2c1-n1c(nnc1-c1ccncc1)CC2		> 10	> 10	> 10	> 10	
Fc1cc(-c2cccnc2)cc2c1-n1cnnc1CC2	94	> 10	> 10			
Cc1ccncc1-c1cc(F)c2c(c1)CCc1nnc(C)n1-2	422	> 10	> 10		0.0042	microsomal CLint at 1 µM [4]: 4 µL/min/mg; IC50 (Cytochrome P450 2D6): > 50 µM; IC50 (Cytochrome P450 1A2): > 50 µM; IC50 (Cytochrome P450 3A4): > 50 µM; remaining at 2 h, 1 µM [6]: 80%; half-life at 1 µM [5]: > 2 h; IC50 (Cytochrome P450 2C9): > 50 µM; IC50 (Cytochrome P450 2C19): > 50 µM
O=C(c1ccccc1)c1nnc2n1-c1c(F)cc(-c3cccnc3)cc1CC2		> 10	> 10	> 10	0.708	
Fc1cc(-c2cccnc2)cc2c1-n1c(nnc1-c1ccccc1)CC2		> 10	> 10	> 10	> 10	
Cc1nnc2n1-c1c(F)cc(-c3cncc(C#N)c3)cc1CC2		> 10	> 10	> 10	1.18	
COc1cncc(-c2cc(F)c3c(c2)CCc2nnc(C)n2-3)c1	89	> 10	> 10			

Continued, in another order:

Ratio IC50 (Homo sapiens)	IC50 [1] [µM]	IC50 (Aromatase) [µM]	IC50 [2] [µM]	IC50 [3] [µM]	Compound	further results
32	> 10	> 10			Fc1cc2c(cc1-c1cccnc1)CCc1nncn1-2	
96	> 10	> 10			Cc1nnc2n1-c1cc(F)c(-c3cccnc3)cc1CC2	
	> 10	> 10	> 10	> 10	Fc1cc2c(cc1-c1cccnc1)CCc1nnc(-c3ccncc3)n1-2	
	> 10	> 10	> 10	0.542	CCc1nnc2n1-c1c(F)cc(-c3cccnc3)cc1CC2	
	> 10	> 10	> 10	4.35	Fc1cc2c(cc1-c1cccnc1)CCc1nnc(Cc3ccccc3)n1-2	
	> 10	> 10	> 10	> 10	Fc1cc2c(cc1-c1cccnc1)CCc1nnc(-c3ccccc3)n1-2	
272	> 10	> 10			Cc1nnc2n1-c1c(F)cc(-c3cccnc3)cc1CC2	half-life at 1 µM [5]: > 2 h
	> 10	> 10	> 10	0.979	CCc1nnc2n1-c1cc(F)c(-c3cccnc3)cc1CC2	
	> 10	> 10	> 10	> 10	CC(C)c1nnc2n1-c1cc(F)c(-c3cccnc3)cc1CC2	
